Measured values pooled from the literature.
Compare with care: the assays were run in different laboratories.
Observed: cell growth or viability

COc1cc(C)cc2oc(-c3ccccc3Br)cc(=O)c12  IC50 (HS27; MTT; 24 h): 130 µM
COc1cc(OC)c(OC)cc1CN1CCc2cc(OS(N)(=O)=O)c(OC)cc2C1  GI50 (MDA-MB-231; WST-1; 96 h): 0.491 µM
Cc1cc2c(cc1N1C(=O)c3cccc4c(CCCO)ccc(c34)C1=O)n(C)c(=O)n2C (racemic)  GI50 (NCI-H526; resazurin): 6.86 µM
O=C1CCCCC1=C1Sc2nc3ccc(S(=O)(=O)N4CCCC4)cc3nc2S1  viability (MDA-MB-231; MTT; 25 µM; 24 h): 23.4%
COc1ccc(-c2cc(=O)c3c(OC)cc(OC)cc3o2)cc1  IC50 (HS27; MTT; 24 h): > 200 µM
COc1cc2c(cc1O)CCN(Cc1cc(OC)c(OC)c(OC)c1)C2  GI50 (MDA-MB-231; WST-1; 96 h): 0.62 µM
COc1cc(OC)c2c(=O)cc(-c3ccc(C(F)(F)F)cc3)oc2c1  IC50 (HS27; MTT; 24 h): > 200 µM
C[C@]12CC[C@H](O)CC1=CC[C@@H]1[C@@H]2CC[C@]2(C)C(n3cnc4ccccc43)=CC[C@@H]12  GI50 (CWR22Rv1; MTT): 3.8 µM
COc1cc(OC)c2c(=O)cc(-c3ccc(Br)cc3)oc2c1-c1c(OC)cc(OC)c2c(=O)cc(-c3ccc(Br)cc3)oc12  IC50 (HS27; MTT; 24 h): > 200 µM
C=CC(=O)N1CCC[C@@H](n2nc(-c3ccc(Oc4ccccc4)cc3)c3c(N)ncnc32)C1  GI50 (OCI-Ly3; ATP luminescence; 72 h): 19.3 µM
CCc1cccc(CN2CCc3cc(O)c(OC)cc3C2)c1  GI50 (MDA-MB-231; WST-1; 96 h): > 100 µM
COc1cc(OC)c2c(=O)cc(-c3ccc(N(C)C)cc3)oc2c1  IC50 (HS27; MTT; 24 h): > 200 µM
CCOC(=O)C(C(C)=O)=C1Sc2nc3ccc(S(=O)(=O)N4CCCC4)cc3nc2S1  viability (MDA-MB-231; MTT; 25 µM; 24 h): 13.8%
COc1cc2c(cc1OS(N)(=O)=O)CCN(Cc1cccc(NS(C)(=O)=O)c1)C2  GI50 (MDA-MB-231; WST-1; 96 h): > 100 µM
COc1cccc2c1C(=O)c1c(O)c3c(c(O)c1C2=O)C[C@@](O)(C(=O)CO)C[C@@H]3O[C@H]1C[C@H](N)[C@H](O)[C@H](C)O1  viability (MDA-MB-231; MTT; 50 µM; 24 h): 11.8%
COc1cc(C)c(-c2c(C)cc(OC)c3c(=O)cc(-c4cccc(Br)c4)oc23)c2oc(-c3cccc(Br)c3)cc(=O)c12  IC50 (HS27; MTT; 24 h): > 200 µM
N#CC(C(=O)Nc1cccc(C(F)(F)F)c1)=C1Sc2nc3ccc(S(=O)(=O)N4CCCC4)cc3nc2S1  viability (MDA-MB-231; MTT; 25 µM; 24 h): 26.5%
COc1cc(OC)c2c(=O)cc(-c3ccccc3Br)oc2c1-c1c(OC)cc(OC)c2c(=O)cc(-c3ccccc3Br)oc12  IC50 (HS27; MTT; 24 h): > 200 µM
COc1cc2c(cc1O)CCN(Cc1ccc(OC)c(OC)c1OC)C2  GI50 (MDA-MB-231; WST-1; 96 h): > 100 µM
COC(=O)CN=c1scc(-c2ccccc2)n1-c1ccccc1[N+](=O)[O-]  IC50 (SiHa; MTT): 6.78 µM
CSc1ccc(-c2nc3ccc(C)cc3[nH]2)cc1  IC50 (MDA-MB-231; MTT; 48 h): > 100 µM
COc1cc(OC)c(CN2CCc3cc(O)c(OC)cc3C2)c(OC)c1  GI50 (MDA-MB-231; WST-1; 96 h): > 100 µM
C=CCn1c(-c2ccc(Cl)c(Cl)c2)nc2ccccc21  IC50 (MDA-MB-231; MTT): 40.8 µM
COc1cc2c(cc1O)CCN(C(=O)c1cc(OC)c(OC)c(OC)c1)C2  GI50 (MDA-MB-231; WST-1; 96 h): 0.733 µM
